According to ChEMBL document CHEMBL1914423, “New imidazo[2,1-b]thiazole derivatives: synthesis, in vitro anticancer evaluation, and in silico studies” (Eur J Med Chem, 2011):

What was measured:
SK-MEL-5 = experiment: Antiproliferative activity against human SK-MEL-5 cells after 48 hrs by MTT assay; assay type: functional, cell-based; details: SK-MEL-5, 48 h
IGROV-1 = experiment: Anticancer activity against human IGROV1 cells after 48 hrs by SRB assay; assay type: functional; details: IGROV-1, 48 h
Summary of the method: (§1)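 NCI five-dose screen. Cells in RPMI 1640 with 5% FBS and 2 mM L-glutamine, seeded at 5000–40,000 cells/well according to doubling time, then pre-incubated 24 h at 37 °C in 5% CO2. Drugs dissolved in DMSO, five concentrations by 10-fold or 1/2-log dilution. Cells fixed with TCA, SRB-stained, A515 read. IC50 solved from [(Ti−Tz)/(C−Tz)]×100 = 50.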

OVCAR-3 = experiment: Anticancer activity against human OVCAR3 cells after 48 hrs by SRB assay; assay type: functional; details: OVCAR-3, 48 h
A498 = experiment: Anticancer activity against human A498 cells after 48 hrs by SRB assay; assay type: functional; details: A498, 48 h; summary of the method: as §1
SNB-75 = experiment: Anticancer activity against human SNB75 cells after 48 hrs by SRB assay; assay type: functional; details: SNB-75, 48 h
CCRF-CEM = experiment: Anticancer activity against human CCRF-CEM cells after 48 hrs by SRB assay; assay type: functional; summary of the method: as §1
SN12C = experiment: Anticancer activity against human SN12C cells after 48 hrs by SRB assay; assay type: functional
SNB-19 = experiment: Anticancer activity against human SNB19 cells after 48 hrs by SRB assay; assay type: functional; details: SNB-19, 48 h
EKVX = experiment: Anticancer activity against human EKVX cells after 48 hrs by SRB assay; assay type: functional; summary of the method: as §1
HL-60(TB) = experiment: Anticancer activity against human HL-60(TB) cells after 48 hrs by SRB assay; assay type: functional; details: HL-60, 48 h
Summary of the method: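 NCI-60 five-dose screen. Cells grown in RPMI 1640 with 5% FBS and 2 mM L-glutamine, seeded at 5000–40,000 cells/well, and held 24 h at 37 °C and 5% CO₂ before drug. DMSO stocks were diluted into five concentrations (10-fold or ½-log steps). Settled suspension cells were fixed with cold TCA, SRB-stained, and read at 515 nm. […] was taken where [(Ti−Tz)/(C−Tz)]×100 = 50.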

[1] = Anticancer activity against human Hs 578T cells after 48 hrs by SRB assay; assay type: functional; summary of the method: as §1
NCI-H322M = experiment: Anticancer activity against human NCI-H322M cells after 48 hrs by SRB assay; assay type: functional
MDA-MB-435 = experiment: Antiproliferative activity against human MDA-MB-435 cells after 48 hrs by MTT assay; assay type: functional, cell-based; details: MDA-MB-435, 48 h
UACC-257 = experiment: Anticancer activity against human UACC257 cells after 48 hrs by SRB assay; assay type: functional; details: UACC-257, 48 h
Summary of the method: (§2)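 NCI-60 five-dose mode: cells in RPMI 1640 with 5% FBS and 2 mM glutamine, plated at 5000–40,000 cells/well, and preincubated 24 h, with time-zero plates TCA-fixed. Drug given at five concentrations (10-fold or ½-log serial dilutions). Cold TCA fixation 60 min at 4 °C, SRB stain, Tris solubilization, A515. IC50 taken where [(Ti−Tz)/(C−Tz)]×100 = 50.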

KM12 = experiment: Anticancer activity against human KM12 cells after 48 hrs by SRB assay; assay type: functional; details: KM12, 48 h; summary of the method: as §1
DU-145 = experiment: Anticancer activity against human DU145 cells after 48 hrs by SRB assay; assay type: functional; details: DU-145, 48 h; summary of the method: as §1
PC-3 = experiment: Anticancer activity against human PC3 cells after 48 hrs by SRB assay; assay type: functional; details: PC-3, 48 h
UO-31 = experiment: Anticancer activity against human UO31 cells after 48 hrs by SRB assay; assay type: functional; details: UO-31, 48 h; summary of the method: as §2
A549 = experiment: Anticancer activity against human A549 cells after 48 hrs by SRB assay; assay type: functional; details: A549, 48 h; summary of the method: as §1
MOLT-4 = experiment: Anticancer activity against human MOLT4 cells after 48 hrs by SRB assay; assay type: functional; details: MOLT-4, 48 h
NCI-H23 = experiment: Anticancer activity against human NCI-H23 cells after 48 hrs by SRB assay; assay type: functional; details: NCI-H23, 48 h
HCT-116 = experiment: Anticancer activity against human HCT116 cells after 48 hrs by SRB assay; assay type: functional; details: HCT-116, 48 h; summary of the method: as §1
SF-295 = experiment: Anticancer activity against human SF295 cells after 48 hrs by SRB assay; assay type: functional; details: SF-295, 48 h
HCC 2998 = experiment: Anticancer activity against human HCC2998 cells after 48 hrs by SRB assay; assay type: functional; details: HCC 2998, 48 h; summary of the method: as §1
T47D = experiment: Anticancer activity against human T47D cells after 48 hrs by SRB assay; assay type: functional; summary of the method: as §2
NCI-H226 = experiment: Anticancer activity against human NCI-H226 cells after 48 hrs by SRB assay; assay type: functional; details: NCI-H226, 48 h
SR = experiment: Anticancer activity against human SR cells after 48 hrs by SRB assay; assay type: functional; summary of the method: as §2
TK-10 = experiment: Anticancer activity against human TK10 cells after 48 hrs by SRB assay; assay type: functional; details: TK-10, 48 h; summary of the method: as §2
[2] = read-out: LC50 (the source's name)

Compound: O=C(NCCNc1nccc(-c2c(-c3cccc(O)c3)nc3sccn23)n1)c1ccccc1O
- IC50 (SK-MEL-5): 1.22 µM
- GI50 (IGROV-1): 17.4 µM
- TGI (IGROV-1): 92.9 µM
- CC50 (IGROV-1; [2]): > 100 µM
- GI50 (OVCAR-3): 3.35 µM
- TGI (OVCAR-3): 30.3 µM
- CC50 (OVCAR-3; [2]): > 100 µM
- GI50 (A498): 14.5 µM
- TGI (A498): 33.7 µM
- CC50 (A498; [2]): 78.1 µM
- GI50 (SNB-75): 2.65 µM
- TGI (SNB-75): 20.5 µM
- CC50 (SNB-75; [2]): > 100 µM
- GI50 (CCRF-CEM): 3.43 µM
- TGI (CCRF-CEM): > 100 µM
- CC50 (CCRF-CEM; [2]): > 100 µM
- GI50 (SN12C): 2.84 µM
- TGI (SN12C): 74.9 µM
- CC50 (SN12C; [2]): > 100 µM
- GI50 (SNB-19): 5.02 µM
- TGI (SNB-19): > 100 µM
- CC50 (SNB-19; [2]): > 100 µM
- GI50 (EKVX): 7.81 µM
- LC50 (EKVX): > 100 µM
- TGI (EKVX): 39.1 µM
- GI50 (HL-60(TB)): 4.95 µM
- LC50 (HL-60(TB)): > 100 µM
- TGI (HL-60(TB)): > 100 µM
- GI50 [1]: 2.96 µM
- TGI [1]: 26.9 µM
- CC50 [1, 2]: > 100 µM
- GI50 (NCI-H322M): 4.6 µM
- TGI (NCI-H322M): 18.5 µM
- CC50 (NCI-H322M; [2]): 66.6 µM
- IC50 (MDA-MB-435): 0.433 µM
- GI50 (UACC-257): 6.41 µM
- TGI (UACC-257): 73.6 µM
- CC50 (UACC-257; [2]): > 100 µM
- GI50 (KM12): 6.38 µM
- TGI (KM12): 27.3 µM
- CC50 (KM12; [2]): > 100 µM
- GI50 (DU-145): 5.22 µM
- TGI (DU-145): 43.3 µM
- CC50 (DU-145; [2]): > 100 µM
- GI50 (PC-3): 5.15 µM
- TGI (PC-3): 77.6 µM
- CC50 (PC-3; [2]): > 100 µM
- GI50 (UO-31): 5.68 µM
- TGI (UO-31): 19.7 µM
- CC50 (UO-31; [2]): 72.8 µM
- GI50 (A549): 11 µM
- LC50 (concentration giving 50% net tumour cell kill) (A549): > 100 µM
- TGI (A549): 49 µM
- GI50 (MOLT-4): 2.97 µM
- TGI (MOLT-4): 21.7 µM
- CC50 (MOLT-4; [2]): > 100 µM
- GI50 (NCI-H23): 11.5 µM
- LC50 (50% lethal concentration) (NCI-H23): > 100 µM
- TGI (NCI-H23): 67.7 µM
- GI50 (HCT-116): 5.13 µM
- TGI (HCT-116): > 100 µM
- CC50 (HCT-116; [2]): > 100 µM
- GI50 (SF-295): 7.69 µM
- TGI (SF-295): 27.2 µM
- CC50 (SF-295; [2]): 83.9 µM
- GI50 (HCC 2998): 3.55 µM
- TGI (HCC 2998): 16.5 µM
- CC50 (HCC 2998; [2]): > 100 µM
- GI50 (T47D): 2.95 µM
- TGI (T47D): 20 µM
- CC50 (T47D; [2]): > 100 µM
- GI50 (NCI-H226): 4.61 µM
- LC50 (concentration killing 50% of tumour cells) (NCI-H226): > 100 µM
- TGI (NCI-H226): 29.6 µM
- GI50 (SR): 5.94 µM
- TGI (SR): > 100 µM
- CC50 (SR; [2]): > 100 µM
- GI50 (TK-10): 11.6 µM
- TGI (TK-10): 52.2 µM
- CC50 (TK-10; [2]): > 100 µM
